From ChEMBL document CHEMBL1649435, “The octadecyloxyethyl ester of (S)-9-[3-hydroxy-2-(phosphonomethoxy) propyl]adenine is a potent and selective inhibitor of hepatitis C virus replication in genotype 1A, 1B, and 2A replicons” (Antimicrob Agents Chemother, 2009)

Assays:
Hepatitis C virus [1] = assay: Antiviral activity against HCV1B BM4-5 infected in human Huh7.5 cells assessed as decrease in intracellular viral RNA treated for 3 days measured 24 hrs after last dose by luciferase reporter gene-based […]; type: functional, organism-based, Hepacivirus hominis; settings: genotype 1b BM4-5, Huh-7
Method in brief: (§1)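 Huh-7.5.1 human hepatoma cells stably carried the BM4-5 FEO (genotype 1B) or SGR-JFH-1 FEO (genotype 2A) replicon, selected with 500 μg/ml G-418. Cells were seeded at 10,000 per well and incubated with compound up to 100 μM (0.3% DMSO final) for 48 to 72 h. Luciferase light units gave dose-response EC50s. Each condition was run in triplicate, with 3 or 4 experimental replicates.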

Hepatitis C virus [2] = assay: Antiviral activity against HCV2A SGR-JFH-1 infected in human Huh7.5 cells assessed as decrease in intracellular viral RNA treated for 3 days measured 24 hrs after last dose by luciferase reporter gene-based […]; type: functional, organism-based, Hepacivirus hominis; settings: genotype 2a SGR-JFH-1, Huh-7; method in brief: as §1
[3] = Cytotoxicity against human Huh7.5 cells administered for 3 days measured 24 hrs after last dose by neutral red dye uptake assay; type: cell-based, Huh-7
[4] = Selectivity index, ratio of CC50 for human Huh7.5 cells to EC50 for HCV genotype 1B BM4-5 infected in human Huh7.5 cells; design: species or system Huh-7
Method in brief: (§2)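 SI is CC50 divided by EC50, both from the same BM4-5 FEO (1B) or SGR-JFH-1 FEO (2A) replicon Huh-7.5.1 cultures. Cells (10,000 per well) got compound up to 100 μM (0.3% DMSO final) for 48 to 72 h. EC50 came from the luciferase read-out, CC50 from a fluorescent viability/death assay. Each condition was run in triplicate.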

[5] = Selectivity index, ratio of CC50 for human Huh7.5 cells to EC50 for HCV genotype 2A SGR-JFH-1 infected in human Huh7.5 cells; design: species or system Huh-7; method in brief: as §2

SMILES	EC50 (Hepatitis C virus [1])	EC50 (Hepatitis C virus [2])	CC50 at 72 h [3]	Selectivity Index [4]	Selectivity Index [5]
CCCCCCCCCCCCCCCCCCOCCOP(=O)(O)CO[C@H](CO)Cn1cnc2c(N)ncnc21	1.31 µM	0.69 µM	35.6 µM	27	52
CCCCCCCCCCCCCCCCCCOCCOP(=O)(O)CO[C@@H](CO)Cn1cnc2c(N)ncnc21	7 µM	26.7 µM	> 100 µM	>14	>4
Nc1ncnc2c1ncn2C[C@@H](CO)OCP(=O)(O)O	> 100 µM	> 100 µM	> 100 µM	–	–

Further lines, with some results ahead:

EC50 (Hepatitis C virus [1])	EC50 (Hepatitis C virus [2])	SMILES	CC50 at 72 h [3]	Selectivity Index [4]	Selectivity Index [5]
> 100 µM	> 100 µM	Nc1ncnc2c1ncn2C[C@H](CO)OCP(=O)(O)O	> 100 µM	–	–
2.02 µM	6.5 µM	CCCCCCCCCCCCCCCCOCCCOP(=O)(O)CO[C@H](CO)Cn1cnc2c(N)ncnc21	85.3 µM	42	13
6.71 µM	41 µM	CCCCCCCCCCCCCCCCOCCCOP(=O)(O)CO[C@@H](CO)Cn1cnc2c(N)ncnc21	> 100 µM	>15	>2
